Holding throughout (assay type): functional
Assay [1] in a line: Relative potency expressed in percent to that of neurotensin was measured using guinea pig atria. The method, boiled down:
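Both atria dissected free of ventricles, fat and blood; beating spontaneously under 0.5 g resting tension in 15-mL baths of oxygenated Krebs at 30 °C. Equilibrated 45–60 min before peptide exposure. Contractile force recorded isometrically via force-displacement transducer.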

The nature of assay [2]: Relative potency expressed in percent to that of neurotensin was measured using perfused rat heart assay. The procedure, abridged: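 Male albino Wistar rats heparinized i.p. (2.5 mg/rat), then killed. Hearts perfused with filtered, oxygenated Krebs at 37 °C by peristaltic pump, flow raised over 5 min to 8 mL/min (perfusion pressure 70–90 mmHg). Stabilized 30 min before peptide infusion. Read-out: change in perfusion pressure via aortic-cannula side-arm transducer.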

The nature of assay [3]: Relative potency expressed in percent to that of neurotensin was measured using rat stomach strips assay.

Peptide text beside a SMILES is read from it.

Turning to `CC(C)C[C@H](NC(=O)[C@@H]1CCC(=O)N1)C(=O)N[C@@H](Cc1ccc(O)cc1)C(=O)N[C@@H](CCC(=O)O)C(=O)N[C@@H](CC(N)=O)C(=O)N[C@@H](CCCCN)C(=O)N1CCC[C@H]1C(=O)N[C@@H](CCCN=C(N)N)C(=O)N[C@@H](CCCN=C(N)N)C(=O)N1CCC[C@H]1C(=O)N[C@@H](Cc1ccc(O)cc1)C(=O)O`, the Relative potency in assay [1], in assay [2] and in assay [3] was less than 0.01% throughout.

As for `CC[C@H](C)[C@H](NC(=O)[C@H](Cc1ccc(O)cc1)NC(=O)[C@@H]1CCCN1C(=O)[C@H](CCCNC(=N)N)NC(=O)[C@@H](N)CCCNC(=N)N)C(=O)N[C@@H](CC(C)C)C(=O)O`, the Relative potency is reported as 52% in assay [1], 102% in assay [2] and 69% in assay [3].

As to H-PRRPYIL-OH, the Relative potency in assay [1] was 49%; in assay [2], 59%; in assay [3], 65%.

For `CC[C@H](C)[C@H](NC(=O)[C@H](Cc1ccc(O)cc1)NC(=O)[C@@H]1CCCN1C(=O)[C@@H](C)NC(=O)[C@H](CCCN=C(N)N)NC(=O)[C@@H]1CCCN1C(=O)[C@H](CCCCN)NC(=O)[C@H](CC(N)=O)NC(=O)[C@H](CCC(=O)O)NC(=O)[C@H](Cc1ccc(O)cc1)NC(=O)[C@H](CC(C)C)NC(=O)[C@@H]1CCC(=O)N1)C(=O)N[C@@H](CC(C)C)C(=O)O`, the Relative potency in assay [1] stood at 2.6%; in assay [2] it was 0.3%; in assay [3], 1.5%.

On to `CC[C@H](C)[C@H](NC(=O)[C@@H](Cc1c[nH]c2ccccc12)NC(=O)[C@@H]1CCCN1C(=O)[C@H](CCCN=C(N)N)NC(=O)[C@H](CCCN=C(N)N)NC(=O)[C@@H]1CCCN1C(=O)[C@H](CCCCN)NC(=O)[C@H](CC(N)=O)NC(=O)[C@H](CCC(=O)O)NC(=O)[C@H](Cc1ccc(O)cc1)NC(=O)[C@H](CC(C)C)NC(=O)[C@@H]1CCC(=O)N1)C(=O)N[C@@H](CC(C)C)C(=O)O`, for which the results for the Relative potency in assay [1], in assay [2] and in assay [3] were 0.01%, 0.1% and 0.64%, respectively.

As for `CC[C@H](C)[C@H](NC(=O)[C@H](Cc1ccccc1)NC(=O)[C@@H]1CCCN1C(=O)[C@H](CCCN=C(N)N)NC(=O)[C@H](CCCN=C(N)N)NC(=O)[C@@H]1CCCN1C(=O)[C@H](CCCCN)NC(=O)[C@H](CC(N)=O)NC(=O)[C@H](CCC(=O)O)NC(=O)[C@H](Cc1ccc(O)cc1)NC(=O)[C@H](CC(C)C)NC(=O)[C@@H]1CCC(=O)N1)C(=O)N[C@@H](CC(C)C)C(=O)O`, the Relative potency in assay [1] amounted to 15%; in assay [2] it was 1.4%; in assay [3] it was 16%.

Turning to `CC(C)C[C@H](NC(=O)[C@@H]1CCC(=O)N1)C(=O)N[C@@H](Cc1ccc(O)cc1)C(=O)N[C@@H](CCC(=O)O)C(=O)N[C@@H](CC(N)=O)C(=O)N[C@@H](CCCCN)C(=O)N1CCC[C@H]1C(=O)N[C@@H](CCCN=C(N)N)C(=O)N[C@@H](CCCN=C(N)N)C(=O)N1CCC[C@H]1C(=O)O`, the Relative potency in assay [1], in assay [2] and in assay [3] was 0% in each case.

On to `CC[C@H](C)[C@H](NC(=O)[C@H](Cc1ccc(O)cc1)NC(=O)[C@@H]1CCCN1C(=O)[C@@H](N)CCCN=C(N)N)C(=O)N[C@@H](CC(C)C)C(=O)O`, for which the Relative potency in assay [1] was 1.3%; in assay [2], 1.6%; in assay [3], 11%.

With H-ENKPRRPYIL-OH, the results for the Relative potency in assay [1], in assay [2] and in assay [3] were 99%, 92% and 85%, respectively.

For `CC[C@H](C)[C@H](NC(=O)[C@H](Cc1ccc(O)cc1)NC(=O)CNC(=O)[C@H](CCCN=C(N)N)NC(=O)[C@H](CCCN=C(N)N)NC(=O)[C@@H]1CCCN1C(=O)[C@H](CCCCN)NC(=O)[C@H](CC(N)=O)NC(=O)[C@H](CCC(=O)O)NC(=O)[C@H](Cc1ccc(O)cc1)NC(=O)[C@H](CC(C)C)NC(=O)[C@@H]1CCC(=O)N1)C(=O)N[C@@H](CC(C)C)C(=O)O`, the Relative potency is recorded as roughly 0.01% in assay [1], less than 0.01% in assay [2] and roughly 0.01% in assay [3].

On to `CC[C@H](C)[C@H](NC(=O)[C@H](Cc1ccc(O)cc1)NC(=O)[C@@H]1CCCN1C(=O)[C@H](CCCN=C(N)N)NC(=O)[C@H](CCCN=C(N)N)NC(=O)[C@@H]1CCCN1C(=O)[C@@H](N)CCCCN)C(=O)N[C@@H](CC(C)C)C(=O)O`, for which the Relative potency in assay [1] stood at 73%; in assay [2], 84%; in assay [3], 78%.

As for `CC[C@H](C)[C@H](NC(=O)[C@H](Cc1ccc(O)cc1)NC(=O)[C@@H]1CCCN1)C(=O)N[C@@H](CC(C)C)C(=O)O` (H-PYIL-OH), the Relative potency in assay [1], in assay [2] and in assay [3] was 0% each time.

Turning to `CC[C@H](C)[C@H](NC(=O)[C@H](Cc1ccc(O)cc1)NC(=O)[C@@H]1CCCN1C(=O)[C@H](CCCN=C(N)N)NC(=O)[C@H](CCCN=C(N)N)NC(=O)[C@@H]1CCCN1C(=O)[C@H](CCCCN)NC(=O)[C@H](CC(N)=O)NC(=O)[C@H](CCC(=O)O)NC(=O)[C@H](Cc1ccc(O)cc1)NC(=O)[C@H](CC(C)C)NC(=O)[C@@H]1CCC(=O)N1)C(=O)O`, the Relative potency in assay [1] turned out to be 0.09%; in assay [2], 0.03%; in assay [3], 0.65%.

On to `CC[C@H](C)[C@H](NC(=O)[C@H](Cc1ccc(O)cc1)NC(=O)[C@@H]1CCCN1C(=O)[C@H](CCCN=C(N)N)NC(=O)[C@H](CCCN=C(N)N)NC(=O)[C@@H]1CCCN1C(=O)[C@H](CCCCN)NC(=O)[C@H](CC(N)=O)NC(=O)[C@H](CCC(=O)O)NC(=O)[C@H](Cc1ccc(O)cc1)NC(=O)[C@@H](N)CC(C)C)C(=O)N[C@@H](CC(C)C)C(=O)O`, for which the Relative potency was 94% in assay [1], 87% in assay [2] and 90% in assay [3].

As for `CC[C@H](C)[C@H](NC(=O)[C@@H](Cc1ccccc1)NC(=O)[C@@H]1CCCN1C(=O)[C@H](CCCN=C(N)N)NC(=O)[C@H](CCCN=C(N)N)NC(=O)[C@@H]1CCCN1C(=O)[C@H](CCCCN)NC(=O)[C@H](CC(N)=O)NC(=O)[C@H](CCC(=O)O)NC(=O)[C@H](Cc1ccc(O)cc1)NC(=O)[C@H](CC(C)C)NC(=O)[C@@H]1CCC(=O)N1)C(=O)N[C@@H](CC(C)C)C(=O)O`, the Relative potency is roughly 0.01% in assay [1], less than 0.01% in assay [2] and roughly 0.02% in assay [3].

As to `CC[C@H](C)[C@H](NC(=O)[C@H](Cc1c[nH]c2ccccc12)NC(=O)[C@@H]1CCCN1C(=O)[C@H](CCCN=C(N)N)NC(=O)[C@H](CCCN=C(N)N)NC(=O)[C@@H]1CCCN1C(=O)[C@H](CCCCN)NC(=O)[C@H](CC(N)=O)NC(=O)[C@H](CCC(=O)O)NC(=O)[C@H](Cc1ccc(O)cc1)NC(=O)[C@H](CC(C)C)NC(=O)[C@@H]1CCC(=O)N1)C(=O)N[C@@H](CC(C)C)C(=O)O`, the Relative potency in assay [1] was 3.2%; in assay [2], 102%; in assay [3], 130%.

In the case of H-YENKPRRPYIL-OH, the Relative potency is 84% in assay [1], 85% in assay [2] and 90% in assay [3].

On to `CC[C@H](C)[C@H](NC(=O)[C@H](C)NC(=O)[C@@H]1CCCN1C(=O)[C@H](CCCN=C(N)N)NC(=O)[C@H](CCCN=C(N)N)NC(=O)[C@@H]1CCCN1C(=O)[C@H](CCCCN)NC(=O)[C@H](CC(N)=O)NC(=O)[C@H](CCC(=O)O)NC(=O)[C@H](Cc1ccc(O)cc1)NC(=O)[C@H](CC(C)C)NC(=O)[C@@H]1CCC(=O)N1)C(=O)N[C@@H](CC(C)C)C(=O)O`, for which the figures for the Relative potency in assay [1], in assay [2] and in assay [3] were less than 0.01%, 0.01% and 0.01%, respectively.

Consider `CC[C@H](C)[C@H](NC(=O)[C@H](CC(C)C)NC(=O)[C@@H]1CCCN1C(=O)[C@H](CCCN=C(N)N)NC(=O)[C@H](CCCN=C(N)N)NC(=O)[C@@H]1CCCN1C(=O)[C@H](CCCCN)NC(=O)[C@H](CC(N)=O)NC(=O)[C@H](CCC(=O)O)NC(=O)[C@H](Cc1ccc(O)cc1)NC(=O)[C@H](CC(C)C)NC(=O)[C@@H]1CCC(=O)N1)C(=O)N[C@@H](CC(C)C)C(=O)O`, for which the results for the Relative potency in assay [1], in assay [2] and in assay [3] were less than 0.01%, 0.01% and roughly 0.03%, respectively.
